Laboratory results as given in ChEMBL document CHEMBL4354843, “Structure-Based Design of a Potent and Selective Covalent Inhibitor for SRC Kinase That Targets a P-Loop Cysteine” (J Med Chem, 2020).

How the values were obtained:
[1] = molecular target: RAC-alpha serine/threonine-protein kinase (Homo sapiens) (UniProt P31749); assay: Binding affinity to wild-type human partial length AKT1 expressed in bacterial expression system assessed as residual binding level at 1 uM by Kinomescan method relative to control
[2] = molecular target: Calcium/calmodulin-dependent protein kinase kinase 1 (Homo sapiens) (UniProt Q8N5S9); assay: Binding affinity to wild-type human partial length CAMKK1 (R65 to E414 residues) expressed in bacterial expression system assessed as residual binding level at 1 uM by Kinomescan method relative to control
[3] = molecular target: Eukaryotic translation initiation factor 2-alpha kinase 1 (Homo sapiens) (UniProt Q9BQI3); assay: Binding affinity to wild-type human partial length EIF2AK1 (Q147 to E603 residues) expressed in mammalian expression system assessed as residual binding level at 1 uM by Kinomescan method relative to control
[4] = molecular target: Ephrin type-A receptor 5 (Homo sapiens) (UniProt P54756); assay: Binding affinity to wild-type human partial length EPHA5 (T627 to V930 residues) expressed in bacterial expression system assessed as residual binding level at 1 uM by Kinomescan method relative to control
In short: (§1)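 Active-site-directed competition binding panel of 468 kinases (KinomeScan), compound at 1 μM. The read-out is kinase remaining bound, given as a percentage of the DMSO control. […]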

[5] = molecular target: Tyrosine-protein kinase Fer (Homo sapiens) (UniProt P16591); assay: Binding affinity to wild-type human partial length FER (S542 to T822 residues) expressed in bacterial expression system assessed as residual binding level at 1 uM by Kinomescan method relative to control
[6] = molecular target: Receptor-type tyrosine-protein kinase FLT3 (Homo sapiens) (UniProt P36888); assay: Binding affinity to wild-type human partial length autoinhibited FLT3 (H564 to Y969 residues) expressed in mammalian expression system assessed as residual binding level at 1 uM by Kinomescan method relative to control
[7] = molecular target: Vascular endothelial growth factor receptor 3 (Homo sapiens) (UniProt P35916); assay: Binding affinity to wild-type human partial length FLT4 (E821 to E1196 residues) expressed in bacterial expression system assessed as residual binding level at 1 uM by Kinomescan method relative to control
[8] = molecular target: Rhodopsin kinase GRK1 (Homo sapiens) (UniProt Q15835); assay: Binding affinity to wild-type human full length GRK1 (M1 to S563 residues) expressed in mammalian expression system assessed as residual binding level at 1 uM by Kinomescan method relative to control
In short: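 KinomeScan, an active site-directed competition binding panel of 468 kinases. The test compound was at 1 μM. The readout is remaining kinase binding as a percentage of the DMSO control. Scores above 35% were treated as weak binding and not listed.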

[9] = molecular target: Hormonally up-regulated neu tumor-associated kinase (Homo sapiens) (UniProt P57058); assay: Binding affinity to wild-type human partial length HUNK (A31 to K354 residues) expressed in bacterial expression system assessed as residual binding level at 1 uM by Kinomescan method relative to control
[10] = system: Mast/stem cell growth factor receptor Kit (Homo sapiens), P10721 [V559D]; assay: Binding affinity to human partial length KIT V559D mutant (Y545 to D952 residues) expressed in bacterial expression system assessed as residual binding level at 1 uM by Kinomescan method relative to control
In short: (§2)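 KinomeScan active site-directed competition binding panel (468 kinases), compound tested at 1 μM. Result expressed as remaining kinase signal versus DMSO control (percent of control).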

[11] = molecular target: Dual specificity mitogen-activated protein kinase kinase 5 (Homo sapiens) (UniProt Q13163); assay: Binding affinity to wild-type human partial length MEK5 (L98 to P448 residues) expressed in mammalian expression system assessed as residual binding level at 1 uM by Kinomescan method relative to control; in short: as §1
[12] = molecular target: Serine/threonine-protein kinase mTOR (Homo sapiens) (UniProt P42345); assay: Binding affinity to wild-type human partial length MTOR (L1382 to W2549 residues) expressed in mammalian expression system assessed as residual binding level at 1 uM by Kinomescan method relative to control; in short: as §1
[13] = molecular target: Phosphorylase b kinase gamma catalytic chain, skeletal muscle/heart isoform (Homo sapiens) (UniProt Q16816); assay: Binding affinity to wild-type human full length PHKG1 (M1 to Y387 residues) expressed in bacterial expression system assessed as residual binding level at 1 uM by Kinomescan method relative to control
In short: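 Active-site-directed competition binding panel (KinomeScan) covering 468 kinases. Test agent was screened at 1 μM. The read-out is the remaining kinase signal expressed relative to a DMSO control. Scores above 35%, taken as weak binding, were not reported.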

[14] = molecular target: Phosphorylase b kinase gamma catalytic chain, liver/testis isoform (Homo sapiens) (UniProt P15735); assay: Binding affinity to wild-type human partial length PHKG2 (M1 to W300 residues) expressed in bacterial expression system assessed as residual binding level at 1 uM by Kinomescan method relative to control
[15] = system: Phosphatidylinositol 4,5-bisphosphate 3-kinase catalytic subunit alpha isoform (Homo sapiens), P42336 [M1043I]; assay: Binding affinity to human partial length PIK3CA M1043I mutant (R108 to N1068 residues) expressed in mammalian expression system assessed as residual binding level at 1 uM by Kinomescan method relative to control; in short: as §2
[16] = molecular target: Phosphatidylinositol 4-phosphate 5-kinase type-1 gamma (Homo sapiens) (UniProt O60331); assay: Binding affinity to wild-type human partial length PIP5K1C (M1 to T668 residues) expressed in mammalian expression system assessed as residual binding level at 1 uM by Kinomescan method relative to control
[17] = molecular target: Serine/threonine-protein kinase RIO2 (Homo sapiens) (UniProt Q9BVS4); assay: Binding affinity to wild-type human partial length RIOK2 (M1 to D313 residues) expressed in mammalian expression system assessed as residual binding level at 1 uM by Kinomescan method relative to control
[18] = molecular target: Rho-associated protein kinase 2 (Homo sapiens) (UniProt O75116); assay: Binding affinity to wild-type human partial length ROCK2 (M1 to T431 residues) expressed in mammalian expression system assessed as residual binding level at 1 uM by Kinomescan method relative to control
[19] = molecular target: Serine/threonine-protein kinase 33 (Homo sapiens) (UniProt Q9BYT3); assay: Binding affinity to wild-type human full length STK33 (M1 to L514 residues) expressed in bacterial expression system assessed as residual binding level at 1 uM by Kinomescan method relative to control
[20] = molecular target: Serine/threonine-protein kinase ULK2 (Homo sapiens) (UniProt Q8IYT8); assay: Binding affinity to wild-type human partial length ULK2 (M1 to S301 residues) expressed in mammalian expression system assessed as residual binding level at 1 uM by Kinomescan method relative to control
[21] = molecular target: Serine/threonine-protein kinase 32A (Homo sapiens) (UniProt Q8WU08); assay: Binding affinity to wild-type human full length YANK1 (M1 to L396 residues) expressed in mammalian expression system assessed as residual binding level at 1 uM by Kinomescan method relative to control

Serine/threonine-protein kinase RIO2 (Homo sapiens), sequence (Q9BVS4 whole entry, looked up, the tested form may be a part): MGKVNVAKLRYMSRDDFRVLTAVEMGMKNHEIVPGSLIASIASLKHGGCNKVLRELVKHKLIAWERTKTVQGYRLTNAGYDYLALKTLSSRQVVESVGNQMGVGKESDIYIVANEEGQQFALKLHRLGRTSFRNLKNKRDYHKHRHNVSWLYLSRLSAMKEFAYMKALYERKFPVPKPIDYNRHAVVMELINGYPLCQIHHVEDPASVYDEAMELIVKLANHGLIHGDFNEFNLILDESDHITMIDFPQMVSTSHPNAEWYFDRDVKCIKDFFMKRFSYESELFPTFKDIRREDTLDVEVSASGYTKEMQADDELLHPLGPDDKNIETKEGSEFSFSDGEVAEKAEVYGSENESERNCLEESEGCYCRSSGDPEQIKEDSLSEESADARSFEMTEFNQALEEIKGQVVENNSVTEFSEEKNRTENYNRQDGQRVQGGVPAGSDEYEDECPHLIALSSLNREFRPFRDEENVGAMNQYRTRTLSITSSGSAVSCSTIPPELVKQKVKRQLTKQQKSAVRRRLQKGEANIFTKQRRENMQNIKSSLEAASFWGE
Serine/threonine-protein kinase ULK2 (Homo sapiens), sequence (Q8IYT8 whole entry, the tested form may be a part): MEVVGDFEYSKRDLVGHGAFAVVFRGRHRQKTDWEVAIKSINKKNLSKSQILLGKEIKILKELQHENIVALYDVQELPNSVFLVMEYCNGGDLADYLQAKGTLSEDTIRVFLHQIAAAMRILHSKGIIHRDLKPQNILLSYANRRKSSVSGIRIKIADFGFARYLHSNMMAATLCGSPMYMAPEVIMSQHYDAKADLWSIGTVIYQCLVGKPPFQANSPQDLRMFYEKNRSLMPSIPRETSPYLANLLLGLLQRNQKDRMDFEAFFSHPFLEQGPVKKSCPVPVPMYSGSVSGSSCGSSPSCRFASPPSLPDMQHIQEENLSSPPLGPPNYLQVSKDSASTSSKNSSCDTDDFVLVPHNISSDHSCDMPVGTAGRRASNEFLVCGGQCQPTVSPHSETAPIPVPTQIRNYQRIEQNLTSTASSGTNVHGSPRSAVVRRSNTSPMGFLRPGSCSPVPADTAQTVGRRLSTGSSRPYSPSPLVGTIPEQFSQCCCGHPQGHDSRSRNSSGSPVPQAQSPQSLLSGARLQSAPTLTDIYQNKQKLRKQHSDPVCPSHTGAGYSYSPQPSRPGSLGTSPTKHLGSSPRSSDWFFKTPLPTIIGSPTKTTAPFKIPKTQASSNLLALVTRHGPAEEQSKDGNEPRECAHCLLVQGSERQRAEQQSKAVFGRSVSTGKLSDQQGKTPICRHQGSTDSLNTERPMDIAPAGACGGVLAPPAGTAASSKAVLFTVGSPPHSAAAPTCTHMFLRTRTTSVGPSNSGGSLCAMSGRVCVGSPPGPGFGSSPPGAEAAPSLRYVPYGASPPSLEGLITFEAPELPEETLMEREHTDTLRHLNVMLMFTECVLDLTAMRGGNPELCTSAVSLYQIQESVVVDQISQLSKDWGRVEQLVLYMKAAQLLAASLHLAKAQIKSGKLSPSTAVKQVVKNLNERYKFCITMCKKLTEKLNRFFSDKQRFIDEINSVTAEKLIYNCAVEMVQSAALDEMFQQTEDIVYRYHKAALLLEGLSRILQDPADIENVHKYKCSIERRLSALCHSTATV
Receptor-type tyrosine-protein kinase FLT3 (Homo sapiens), sequence (P36888 whole entry, the tested form may be a part): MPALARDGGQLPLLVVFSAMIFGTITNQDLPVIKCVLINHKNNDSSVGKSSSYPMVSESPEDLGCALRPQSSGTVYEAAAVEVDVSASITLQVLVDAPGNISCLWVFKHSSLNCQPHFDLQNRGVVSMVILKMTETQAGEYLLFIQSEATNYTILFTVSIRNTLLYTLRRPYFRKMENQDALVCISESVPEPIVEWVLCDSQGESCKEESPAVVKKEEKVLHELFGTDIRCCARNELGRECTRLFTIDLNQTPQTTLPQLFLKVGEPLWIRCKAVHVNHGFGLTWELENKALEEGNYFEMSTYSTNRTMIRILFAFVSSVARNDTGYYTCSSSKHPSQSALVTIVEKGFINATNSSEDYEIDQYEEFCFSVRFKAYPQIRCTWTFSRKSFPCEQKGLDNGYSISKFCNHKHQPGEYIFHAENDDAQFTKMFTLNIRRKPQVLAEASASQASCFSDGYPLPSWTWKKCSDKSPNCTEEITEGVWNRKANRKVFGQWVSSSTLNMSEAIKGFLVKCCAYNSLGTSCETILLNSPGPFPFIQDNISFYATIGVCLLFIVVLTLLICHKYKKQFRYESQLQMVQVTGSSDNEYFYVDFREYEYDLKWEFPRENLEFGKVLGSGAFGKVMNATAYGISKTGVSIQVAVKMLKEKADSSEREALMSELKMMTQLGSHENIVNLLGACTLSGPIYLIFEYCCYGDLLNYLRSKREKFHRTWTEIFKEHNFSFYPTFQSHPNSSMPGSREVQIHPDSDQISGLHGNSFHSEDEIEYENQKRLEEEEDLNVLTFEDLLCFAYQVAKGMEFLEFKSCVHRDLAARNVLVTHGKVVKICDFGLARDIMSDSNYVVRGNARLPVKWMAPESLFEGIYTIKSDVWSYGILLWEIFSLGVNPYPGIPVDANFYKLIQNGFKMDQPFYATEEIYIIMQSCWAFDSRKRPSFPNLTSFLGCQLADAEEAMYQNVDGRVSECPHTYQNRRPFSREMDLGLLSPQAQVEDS
Mast/stem cell growth factor receptor Kit (Homo sapiens), P10721 [V559D], sequence (P10721 whole entry V559D, the tested form may be a part): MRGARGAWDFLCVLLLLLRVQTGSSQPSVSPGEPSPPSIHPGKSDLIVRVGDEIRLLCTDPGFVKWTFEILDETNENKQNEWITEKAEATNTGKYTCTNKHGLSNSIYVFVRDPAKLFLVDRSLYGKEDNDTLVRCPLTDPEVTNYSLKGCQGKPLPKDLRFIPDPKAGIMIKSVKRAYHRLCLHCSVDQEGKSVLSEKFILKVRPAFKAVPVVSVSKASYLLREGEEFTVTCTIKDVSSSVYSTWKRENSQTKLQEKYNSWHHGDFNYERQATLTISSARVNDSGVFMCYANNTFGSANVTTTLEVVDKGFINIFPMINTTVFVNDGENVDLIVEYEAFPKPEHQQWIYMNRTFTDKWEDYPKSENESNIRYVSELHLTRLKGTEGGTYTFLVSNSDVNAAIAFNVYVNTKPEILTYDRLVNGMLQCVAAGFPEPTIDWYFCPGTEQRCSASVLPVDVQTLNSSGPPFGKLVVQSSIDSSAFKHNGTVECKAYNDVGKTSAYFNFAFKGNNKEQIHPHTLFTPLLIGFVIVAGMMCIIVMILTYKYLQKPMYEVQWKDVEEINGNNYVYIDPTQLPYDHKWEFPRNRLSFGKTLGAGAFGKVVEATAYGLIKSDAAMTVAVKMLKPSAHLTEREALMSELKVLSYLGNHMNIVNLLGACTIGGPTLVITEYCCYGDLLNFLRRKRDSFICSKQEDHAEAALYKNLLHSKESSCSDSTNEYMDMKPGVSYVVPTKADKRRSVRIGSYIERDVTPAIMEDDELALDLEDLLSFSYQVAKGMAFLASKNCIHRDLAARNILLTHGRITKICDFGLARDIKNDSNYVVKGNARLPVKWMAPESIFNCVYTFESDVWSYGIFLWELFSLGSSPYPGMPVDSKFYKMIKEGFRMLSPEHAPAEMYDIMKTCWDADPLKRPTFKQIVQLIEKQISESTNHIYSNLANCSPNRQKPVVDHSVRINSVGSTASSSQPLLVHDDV
Rho-associated protein kinase 2 (Homo sapiens), sequence (O75116 whole entry, looked up, the tested form may be a part): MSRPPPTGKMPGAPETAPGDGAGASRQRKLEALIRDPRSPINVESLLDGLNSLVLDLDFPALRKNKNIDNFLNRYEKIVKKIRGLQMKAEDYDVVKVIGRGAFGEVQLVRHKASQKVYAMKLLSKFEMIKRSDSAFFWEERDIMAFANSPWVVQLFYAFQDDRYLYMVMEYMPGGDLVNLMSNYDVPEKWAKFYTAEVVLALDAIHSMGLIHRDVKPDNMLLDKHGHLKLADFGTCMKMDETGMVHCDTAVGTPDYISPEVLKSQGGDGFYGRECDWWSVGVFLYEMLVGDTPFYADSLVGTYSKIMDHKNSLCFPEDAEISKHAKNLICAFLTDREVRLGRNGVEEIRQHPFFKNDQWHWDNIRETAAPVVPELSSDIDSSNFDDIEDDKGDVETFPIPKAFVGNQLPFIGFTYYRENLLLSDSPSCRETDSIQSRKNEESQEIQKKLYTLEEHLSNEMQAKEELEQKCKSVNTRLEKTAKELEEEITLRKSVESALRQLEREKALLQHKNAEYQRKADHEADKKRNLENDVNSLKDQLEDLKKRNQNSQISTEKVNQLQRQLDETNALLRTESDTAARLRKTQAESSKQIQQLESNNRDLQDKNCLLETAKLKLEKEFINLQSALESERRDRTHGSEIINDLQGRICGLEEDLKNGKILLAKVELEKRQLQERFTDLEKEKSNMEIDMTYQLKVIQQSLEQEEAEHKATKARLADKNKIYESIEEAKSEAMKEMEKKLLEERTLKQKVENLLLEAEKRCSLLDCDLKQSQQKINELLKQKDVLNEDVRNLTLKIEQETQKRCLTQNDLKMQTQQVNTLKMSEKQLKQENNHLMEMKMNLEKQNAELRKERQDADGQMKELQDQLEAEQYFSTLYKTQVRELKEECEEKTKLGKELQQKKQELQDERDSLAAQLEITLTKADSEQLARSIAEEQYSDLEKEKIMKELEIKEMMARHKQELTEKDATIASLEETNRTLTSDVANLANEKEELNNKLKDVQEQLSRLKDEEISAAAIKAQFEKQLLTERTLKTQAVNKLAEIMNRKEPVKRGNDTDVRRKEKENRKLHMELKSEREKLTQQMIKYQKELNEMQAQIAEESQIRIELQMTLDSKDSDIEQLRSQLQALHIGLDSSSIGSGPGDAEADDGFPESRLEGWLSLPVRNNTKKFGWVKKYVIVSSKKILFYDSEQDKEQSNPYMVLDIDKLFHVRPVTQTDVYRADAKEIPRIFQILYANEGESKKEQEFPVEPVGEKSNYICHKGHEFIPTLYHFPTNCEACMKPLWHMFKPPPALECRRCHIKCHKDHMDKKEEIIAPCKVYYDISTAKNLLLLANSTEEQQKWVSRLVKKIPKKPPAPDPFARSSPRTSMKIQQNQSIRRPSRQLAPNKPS

**Q.** Which results are given for `C=CC(=O)Nc1ccccc1Nc1nc(Nc2ccc(N3CCN(C)CC3)cc2)ncc1C(=O)Nc1c(C)cccc1Cl`?
**A.** Activity [1]: 89%; Activity [2]: 100%; Activity [3]: 100%; Activity [4]: 78%; Activity [5]: 100%; Activity [6]: 100%; Activity [7]: 100%; Activity [8]: 69%; Activity [9]: 100%; Activity [10]: 21%; Activity [11]: 81%; Activity [12]: 98%; Activity [13]: 100%; Activity [14]: 100%; Activity [15]: 100%; Activity [16]: 100%; Activity [17]: 100%; Activity [18]: 100%; Activity [19]: 100%; Activity [20]: 100%; Activity [21]: 100%
